Measured values: ChEMBL document CHEMBL2417367 (Bioorg Med Chem, 2013)

Experiments:
[1] = test system: MDA-MB-231; test: Cytotoxicity against human MDA-MB-231 cells after 72 hrs by MTT assay; assay type: functional, cell-based; conditions: MDA-MB-231, 72 h
How it was run: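 Cells were grown in MEM with 10% FBS. About 4×10^3 cells per well were seeded and incubated 24 h at 37 °C in 5% CO2. Compounds were then added at set final concentrations for 72 h. MTT (final 5 µg/mL) was added for 4 h at 37 °C, and formazan was dissolved in DMSO and read at 492 nm against a 630 nm reference. Each line was tested three times; IC50 is mean ± SD.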

[2] = test system: A549; test: Cytotoxicity against human A549 cells after 72 hrs by MTT assay; assay type: functional, cell-based; conditions: A549, 72 h
[3] = test system: MKN-45; test: cells; conditions: Homo sapiens, MKN-45, 72 h
[4] = test system: HT-29; test: cells; conditions: Homo sapiens, HT-29, 72 h
[5] = test system: SMMC-7721; test: cells; conditions: Homo sapiens, SMMC-7721, 72 h
[6] = test system: NCI-H460; test: cells; conditions: Homo sapiens, NCI-H460, 72 h
[7] = cells; conditions: Homo sapiens, U-87 MG, 72 h

IC50 [3] [nM]	IC50 [4] [nM]	IC50 [5] [nM]	IC50 [6] [nM]	IC50 [7] [nM]	Compound	IC50 [1] [nM]	IC50 [2] [nM]
640	200	–	–	–	COc1cc2c(Oc3ccc(NC(=O)N/N=C(\C)c4ccccc4)cc3F)ccnc2cc1OCCCN1CCCCC1	960	160
930	330	–	–	–	CC/C(=N\NC(=O)Nc1ccc(Oc2ccnc3cc(OCCCN4CCCCC4)c(OC)cc23)c(F)c1)c1ccccc1	1100	290
2000	1100	–	–	–	COc1cc2c(Oc3ccc(NC(=O)N/N=C/C(C)C)cc3F)ccnc2cc1OCCCN1CCCCC1	2700	1900
680	330	–	–	–	COc1cc2c(Oc3ccc(NC(=S)N/N=C/c4ccc(F)cc4F)cc3F)ccnc2cc1OCCCN1CCCCC1	950	190
450	140	–	–	–	COc1cc2c(Oc3ccc(NC(=S)N/N=C/c4ccccc4[N+](=O)[O-])cc3F)ccnc2cc1OCCCN1CCCCC1	830	250
880	400	–	–	–	COc1cc2c(Oc3ccc(NC(=S)N/N=C/c4ccco4)cc3F)ccnc2cc1OCCCN1CCCCC1	1100	470
860	660	–	–	–	COc1cc2c(Oc3ccc(NC(=O)NNCc4ccc(F)cc4F)cc3F)ccnc2cc1OCCCN1CCC(C)CC1	1300	350
670	200	–	–	–	COc1cc2c(Oc3ccc(NC(=O)N/N=C/c4ccccc4)cc3F)ccnc2cc1OCCCN1CCOCC1	2100	350
560	96	–	–	–	COc1cc2c(Oc3ccc(NC(=O)N/N=C/c4ccc(F)cc4)cc3F)ccnc2cc1OCCCN1CCOCC1	1600	200
640	160	–	–	–	COc1cc2c(Oc3ccc(NC(=O)N/N=C/c4ccc(Cl)cc4)cc3F)ccnc2cc1OCCCN1CCOCC1	1200	330
1200	1400	–	–	–	COc1cc2c(Oc3ccc(NC(=O)N/N=C/c4ccc(OC(F)(F)F)cc4)cc3F)ccnc2cc1OCCCN1CCOCC1	1800	880
780	1100	–	–	–	COc1cc2c(Oc3ccc(NC(=O)N/N=C/c4ccc(C(F)(F)F)cc4)cc3F)ccnc2cc1OCCCN1CCOCC1	1100	790
490	130	330	69	–	COc1cc2c(Oc3ccc(NC(=O)N/N=C/c4ccc(F)cc4)cc3F)ccnc2cc1OCCCN1CCCCC1	820	89
580	180	–	–	–	COc1cc2c(Oc3ccc(NC(=O)N/N=C/c4ccccc4)cc3F)ccnc2cc1OCCCN1CCCCC1	1000	160
470	98	410	63	24	COc1cc2c(Oc3ccc(NC(=O)N/N=C/c4ccc(Cl)cc4)cc3F)ccnc2cc1OCCCN1CCCCC1	940	220
510	240	–	–	–	COc1cc2c(Oc3ccc(NC(=O)N/N=C/c4ccccc4)cc3F)ccnc2cc1OCCCN1CCC(C)CC1	930	300
610	83	–	–	–	COc1cc2c(Oc3ccc(NC(=O)N/N=C/c4ccc(F)cc4)cc3F)ccnc2cc1OCCCN1CCC(C)CC1	930	110
620	140	–	–	–	COc1cc2c(Oc3ccc(NC(=O)N/N=C/c4ccc(Cl)cc4)cc3F)ccnc2cc1OCCCN1CCC(C)CC1	1200	170
770	440	–	–	–	COc1cc2c(Oc3ccc(NC(=O)N/N=C/c4ccccc4)cc3F)ccnc2cc1OCCCN1CCCC1	950	420

IC50 [3] [nM]	IC50 [4] [nM]	IC50 [5] [nM]	IC50 [6] [nM]	IC50 [7] [nM]	Compound	IC50 [1] [nM]	IC50 [2] [nM]
590	220	–	–	–	COc1cc2c(Oc3ccc(NC(=O)N/N=C/c4ccc(F)cc4)cc3F)ccnc2cc1OCCCN1CCCC1	1300	270
610	180	–	–	–	COc1cc2c(Oc3ccc(NC(=O)N/N=C/c4ccc(Cl)cc4)cc3F)ccnc2cc1OCCCN1CCCC1	1300	410
710	380	–	–	–	COc1cc2c(Oc3ccc(NC(=O)N/N=C/c4ccc(F)c(F)c4)cc3F)ccnc2cc1OCCCN1CCCCC1	1300	270
570	220	–	–	–	COc1cc2c(Oc3ccc(NC(=O)N/N=C/c4ccccc4F)cc3F)ccnc2cc1OCCCN1CCCCC1	920	130
560	190	300	77	18	COc1cc2c(Oc3ccc(NC(=O)N/N=C/c4ccc(F)cc4F)cc3F)ccnc2cc1OCCCN1CCCCC1	850	78
490	180	–	–	–	COc1cc2c(Oc3ccc(NC(=O)N/N=C/c4ccccc4F)cc3F)ccnc2cc1OCCCN1CCC(C)CC1	880	220
590	160	–	–	–	COc1cc2c(Oc3ccc(NC(=O)N/N=C/c4ccccc4C(F)(F)F)cc3F)ccnc2cc1OCCCN1CCCCC1	730	130
520	260	–	–	–	COc1cc2c(Oc3ccc(NC(=O)N/N=C/c4ccccc4C#N)cc3F)ccnc2cc1OCCCN1CCCCC1	610	190
760	320	–	–	–	COc1cc2c(Oc3ccc(NC(=O)N/N=C/c4cccc([N+](=O)[O-])c4)cc3F)ccnc2cc1OCCCN1CCCCC1	1000	750
890	370	–	–	–	COc1cc2c(Oc3ccc(NC(=O)N/N=C/c4ccc([N+](=O)[O-])cc4)cc3F)ccnc2cc1OCCCN1CCCCC1	1400	820
480	150	–	–	–	COc1cc2c(Oc3ccc(NC(=O)N/N=C/c4ccccc4[N+](=O)[O-])cc3F)ccnc2cc1OCCCN1CCCCC1	550	190
730	330	–	–	–	COc1cccc(/C=N/NC(=O)Nc2ccc(Oc3ccnc4cc(OCCCN5CCCCC5)c(OC)cc34)c(F)c2)c1	1200	340
860	590	–	–	–	COc1ccc(OC)c(/C=N/NC(=O)Nc2ccc(Oc3ccnc4cc(OCCCN5CCCCC5)c(OC)cc34)c(F)c2)c1	1500	860
650	700	–	–	–	COc1cc2c(Oc3ccc(NC(=O)N/N=C/c4c(C)cc(C)cc4C)cc3F)ccnc2cc1OCCCN1CCCCC1	1100	1900
790	320	–	–	–	COc1cc2c(Oc3ccc(NC(=O)N/N=C/c4cccnc4)cc3F)ccnc2cc1OCCCN1CCCCC1	880	460
710	360	–	–	–	COc1cc2c(Oc3ccc(NC(=O)N/N=C/c4ccco4)cc3F)ccnc2cc1OCCCN1CCCCC1	910	440
930	440	–	–	–	COc1cc2c(Oc3ccc(NC(=O)N/N=C/c4ccc[nH]4)cc3F)ccnc2cc1OCCCN1CCCCC1	1000	540
820	830	–	–	–	C=CCc1cccc(/C=N/NC(=O)CN2CCN(Cc3ccccc3)CC2)c1O [PAC-1]	4600	–
